Measured values from article PMC3210016 (Cancer research, 2010).

Experiments:
HCC2429 cells [1] = test: Apoptosis screen of peptide library; assay type: cell-based, human; conditions: representative experiment, Figure 1A, quadruplicate
Method in brief: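 A library of 155 peptides (5–15 residues) spanning the 34 EGF-like repeats of the Notch3 ECD was screened. HCC2429 and HeLa cells were seeded at 3,000 cells per well in 384-well format. Annexin V Alexa Fluor 680 (1:2,200 in RPMI) and peptide solution (0.1 mg/ml in RPMI before addition) were added. After overnight incubation, fluorescence was read on an FMAT 8100 HTS system, in quadruplicate per peptide.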

HCC2429 cells [2] = test: Apoptosis assay; assay type: cell-based, human; conditions: HCC2429, 24 hours, serum-free RPMI, flow cytometry; Figure 2D
Method in brief: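 HCC2429 cells were exposed for 24 hours in serum-free RPMI to Notch3 ECD-derived peptides or peptide–Fc fusion proteins. The concentration was not given. Apoptotic fraction was measured with an Annexin V-FITC kit on a flow cytometer, with a γ-secretase inhibitor as positive control. Comparisons used the Wilcoxon rank-sum test, with significance at P < 0.05.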

| Substance | Induction of apoptosis (fluorescence, FMAT 8100 HTS) (HCC2429 cells [1]) | Apoptosis (Annexin V-FITC) (HCC2429 cells [2]) |
| --- | --- | --- |
| CATAV [Peptide N102] | induced apoptosis |  |
| CVCVNGWTGES [Peptide N17] |  | highest apoptotic activity |
| CFHGAT [Peptide N103] | induced apoptosis |  |
| CLNGGS [Peptide N132] | induced apoptosis |  |
